Test results as given in ChEMBL document CHEMBL1122346, “Antihypertensive activity of 6-arylpyrido[2,3-d]pyrimidin-7-amine derivatives. 2. 7-Acyl amide analogues” (J Med Chem, 1983).
Converted amounts (≈) assume the structure as drawn. “And” between values parts separate entries of the source, which are not always exact repeats. Equal entries are not always repeated. One block for each molecule: values may come before it.

Experiments:
[1] = Solubility, determined in 0.1 N HCl; type: physicochemical; conditions: read-out: S
Outline: (§1)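 Dissolved compound was quantified by UV absorption. For the pH 7 value, the acidic solution was brought to pH 7 to give the unprotonated base, the precipitate was removed, and the supernatant was assayed again by UV.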

[2] = Solubility, determined in phosphate buffer at pH 7; type: physicochemical; outline: as §1
[3] = pKa value, measured in 67% of DMF; type: physicochemical; conditions: 67% DMF
Outline: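 Dissociation constants were found by potentiometric titration in 67% N,N-dimethylformamide/water.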

[4] = Half-life measured in 0.1 N HCl; type: ADME
Outline: (§2)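 Hydrolytic stability was tested at room temperature on solutions of ca. 0.001-0.002%. Media were 0.1 N HCl (pH ~1.5), 50% MeOH/pH 7 phosphate buffer (pH ~8.0), and 50% MeOH/0.05 N aqueous NaOH (pH ~12.2). Changes in the UV spectrum were followed over 2 weeks.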

[5] = Half-life measured in 1:1 ratio of MeOH and 0.1 N NaOH; type: ADME; conditions: 1:1 MeOH / 0.1 N NaOH; outline: as §2
[6] = Half-life measured in 1:1 ratio of MeOH and phosphate buffer at pH 7; type: ADME; conditions: 1:1 MeOH / phosphate buffer; outline: as §2
[7] = system: Rattus norvegicus; assay: Antihypertensive activity rating in conscious SHR after 24-72 hr post dose at 10 mg/kg (po); Range 10-20%; type: functional
[8] = organism: Rattus norvegicus; assay: Maximum percent decrease in blood pressure in SHR ( hour post dose in parentheses); type: functional
[9] = system: Rattus norvegicus; assay: Antihypertensive activity rating in conscious SHR after 10 hr post dose at 10 mg/kg (po); Range 20-30%; type: functional
[10] = system: Rattus norvegicus; assay: Antihypertensive activity rating in conscious SHR after 10 hr post dose at 50 mg/kg (po); type: functional
[11] = system: Rattus norvegicus; assay: Antihypertensive activity rating in conscious SHR after 18 hr post dose at 50 mg/kg (po); type: functional
[12] = system: Rattus norvegicus; assay: Antihypertensive activity rating in conscious SHR after 2 hr post dose at 10 mg/kg (po); Range 20-30%; type: functional
[13] = system: Rattus norvegicus; assay: Antihypertensive activity rating in conscious SHR after 2 hr post dose at 50 mg/kg (po); type: functional
[14] = pKa value, measured in 67% DMF/water
[15] = system: Rattus norvegicus; assay: Antihypertensive activity rating in conscious SHR after 10 h post dose at 10 mg/kg (po); 0=No significant reduction; type: functional
[16] = system: Rattus norvegicus; assay: Antihypertensive activity rating in conscious SHR after 2 hr post dose at 10 mg/kg (po); 0=No significant reduction; type: functional
[17] = system: Rattus norvegicus; assay: Antihypertensive activity rating in conscious SHR after 2 hr post dose at 50 mg/kg (po); Range 10-20%; type: functional
[18] = system: Rattus norvegicus; assay: Antihypertensive activity in conscious spontaneously hypertensive rats 10 hr following 50 mg/kg p.o.; Range 10-20%.; type: functional; conditions: route oral
[19] = system: Rattus norvegicus; assay: Antihypertensive activity rating in conscious SHR after 18 hr post dose at 50 mg/kg (po); Range 20-30%; type: functional
[20] = system: Rattus norvegicus; assay: Antihypertensive activity rating in conscious SHR after 2 hr post dose at 50 mg/kg (po); Range 20-30%; type: functional
[21] = system: Rattus norvegicus; assay: Antihypertensive activity rating in conscious SHR after 24 h post dose at 10 mg/kg (po); Range 10-20%; type: functional
[22] = system: Rattus norvegicus; assay: Antihypertensive activity rating in conscious SHR after 10 hr post dose at 10 mg/kg (po); Range 10-20%; type: functional
[23] = system: Rattus norvegicus; assay: Antihypertensive activity rating in conscious SHR after 2 hr post dose at 10 mg/kg (po); Range 10-20%; type: functional
[24] = Half-life measured in 1:1 ratio of MeOH and phosphate buffer at pH 7; 15-17; type: ADME; conditions: 1:1 MeOH / phosphate buffer; outline: as §2
[25] = Half-life measured in 0.1 N HCl; Stable; type: ADME; conditions: buffer; outline: as §2
[26] = system: Rattus norvegicus; assay: Antihypertensive activity rating in conscious SHR after 24 h post dose at 50 mg/kg (po); Range 20-30%; type: functional
[27] = system: Rattus norvegicus; assay: Antihypertensive activity rating in conscious SHR after 10 hr post dose at 50 mg/kg (po); Range 20-30%; type: functional
[28] = Half-life measured in 1:1 ratio of MeOH and phosphate buffer at pH 7; Stable; type: ADME; outline: as §2
[29] = system: Rattus norvegicus; assay: Antihypertensive activity rating in conscious SHR after 24 hr post dose at 50 mg/kg (po); Range 10-20%; type: functional
[30] = system: Rattus norvegicus; assay: Antihypertensive activity in conscious spontaneously hypertensive rats 2 hr following 50 mg/kg p.o.; No significant reduction.; type: functional; conditions: route oral
[31] = system: Rattus norvegicus; assay: Antihypertensive activity rating in conscious SHR after 18 hr post dose at 50 mg/kg (po); Range 10-20%; type: functional
[32] = system: Rattus norvegicus; assay: Antihypertensive activity in conscious spontaneously hypertensive rats 10 hr following 50 mg/kg p.o.; No significant reduction.; type: functional; conditions: route oral
[33] = system: Rattus norvegicus; assay: Antihypertensive activity rating in conscious SHR after 18 hr post dose at 50 mg/kg (po); 0=No significant reduction; type: functional
[34] = system: Rattus norvegicus; assay: Antihypertensive activity rating in conscious SHR after 24 hr post dose at 10 mg/kg (po); 0=no significant reduction; type: functional
[35] = system: Rattus norvegicus; assay: Antihypertensive activity rating in conscious SHR after 24 hr post dose at 50 mg/kg (po); type: functional
[36] = Half-life measured in 0.1 N HCl (*-<5% change after 14 days at 25 degrees C; Stable; type: ADME; conditions: buffer, 336 h; outline: as §2
[37] = system: Rattus norvegicus; assay: Antihypertensive activity in conscious spontaneously hypertensive rats 24 hr following 50 mg/kg p.o.; No significant reduction.; type: functional; conditions: route oral
[38] = system: Rattus norvegicus; assay: Antihypertensive activity rating in conscious SHR after 24 hr post dose at 50 mg/kg (po); 0=No significant reduction; type: functional
[39] = system: Rattus norvegicus; assay: Antihypertensive activity rating in conscious SHR after 24 hr post dose at 50 mg/kg (po)v; type: functional
[40] = system: Rattus norvegicus; assay: Antihypertensive activity rating in conscious SHR after 24 h post dose at 10 mg/kg (po); 0=No significant reduction; type: functional

solubility [1]: 34200 µg/mL (≈ 98.5 mM)
solubility [2]: 6050 µg/mL (≈ 17.4 mM)
pKa [3]: 4.1
half-life [4]: 12.5 h
half-life [5]: < 0.0833 h
half-life [6]: 60 h
pKa [14]: 12.8
Compound: CC(=O)Nc1nc2nc(C)ncc2cc1-c1c(Cl)cccc1Cl
Activity rating [7]: 10%
Decrease [8]: 45%
Activity rating [9]: 20%
Activity rating [10]: >30%
Activity rating [11]: >30%
Activity rating [12]: 20%
Activity rating [13]: >30%

Compound: Cc1ncc2cc(-c3c(Cl)cccc3Cl)c(NC(=O)c3ccc([N+](=O)[O-])cc3)nc2n1
Activity rating [15]: 0%
Activity rating [16]: 0%

Compound: CNc1nc2nc(C)ncc2cc1-c1c(Cl)cccc1Cl
Activity rating [17]: 10%
Decrease [8]: 21%
Activity rating [18]: 10%
Activity rating [19]: 20%

Compound: Cc1ncc2cc(-c3c(Cl)cccc3Cl)c(NC=O)nc2n1
Activity rating [20]: 20%
Activity rating [21]: 10%
Decrease [8]: 33%
Activity rating [22]: 10%
Activity rating [10]: >30%
Activity rating [11]: >30%
Activity rating [23]: 10%

solubility [1]: 6600 µg/mL (≈ 16.5 mM)
solubility [2]: 220 µg/mL (≈ 0.551 mM)
pKa [3]: 4.3
half-life [24]: 360 h
T1/2 [25]: Stable
half-life [5]: 4 h
pKa [14]: 10.7
Compound: Cc1ncc2cc(-c3c(Cl)cccc3Cl)c(NC(=O)c3ccco3)nc2n1
Activity rating [17]: 10%
Activity rating [26]: 20%
Activity rating [7]: 10%
Decrease [8]: 27%
Activity rating [22]: 10%
Activity rating [27]: 20%
Activity rating [16]: 0%

solubility [1]: 26600 µg/mL (≈ 64.8 mM)
solubility [2]: 2630 µg/mL (≈ 6.41 mM)
pKa [3]: 4.1
T1/2 [25]: Stable
half-life [5]: 4 h
half-life [6]: 54 h
pKa [14]: 9.8
Compound: Cc1ncc2cc(-c3c(Cl)cccc3Cl)c(NC(=O)c3cccnc3)nc2n1
Activity rating [17]: 10%
Activity rating [7]: 10%
Decrease [8]: 26%
Activity rating [27]: 20%
Activity rating [23]: 10%

Compound: NNc1nncc2ccccc12 [HYDRALAZINE]
Activity rating [21]: 10%
Decrease [8]: 51% and 27%
Activity rating [9]: 20%

solubility [1]: 14600 µg/mL (≈ 40.2 mM)
solubility [2]: 280 µg/mL (≈ 0.771 mM)
pKa [3]: 4.2
T1/2 [28]: Stable
T1/2 [25]: Stable
half-life [5]: 6 h
pKa [14]: 11.3
Compound: COC(=O)Nc1nc2nc(C)ncc2cc1-c1c(Cl)cccc1Cl
Activity rating [17]: 10%
Activity rating [29]: 10%
Activity rating [7]: 10%
Decrease [8]: 29%
Activity rating [22]: 10%

Compound: CC(=O)Nc1ncc2cc(-c3c(Cl)cccc3Cl)c(NC(C)=O)nc2n1
Decrease [8]: 32%
Activity rating [27]: 20%
Activity rating [11]: >30%
Activity rating [30]: 0%

Compound: Cc1ncc2cc(-c3c(Cl)cccc3Cl)c(O)nc2n1
Decrease [8]: 10%
Activity rating [18]: 10%
Activity rating [31]: 10%
Activity rating [30]: 0%

Compound: Cc1ncc2cc(-c3c(Cl)cccc3Cl)c(NC(=O)NC(C)(C)C)nc2n1
Activity rating [32]: 0%
Activity rating [33]: 0%
Activity rating [30]: 0%

Compound: CCC(=O)Nc1nc2nc(C)ncc2cc1-c1c(Cl)cccc1Cl
Activity rating [34]: 0
Decrease [8]: 35%
Activity rating [22]: 10%
Activity rating [10]: >30%
Activity rating [11]: >30%
Activity rating [23]: 10%
Activity rating [13]: >30%

solubility [1]: 4850 µg/mL (≈ 15.9 mM)
solubility [2]: 7 µg/mL (≈ 0.0229 mM)
T1/2 [28]: Stable
T1/2 [36]: Stable
Compound: Cc1ncc2cc(-c3c(Cl)cccc3Cl)c(N)nc2n1
Activity rating [17]: 10%
Activity rating [35]: >30%
Activity rating [7]: 10%
Decrease [8]: 32%
Activity rating [22]: 10%
Activity rating [10]: >30%

pKa [3]: 4.2
T1/2 [28]: Stable
T1/2 [25]: Stable
half-life [5]: 1.6 h
Compound: CC(=O)N(C)c1nc2nc(C)ncc2cc1-c1c(Cl)cccc1Cl
Activity rating [37]: 0%
Activity rating [32]: 0%
Activity rating [30]: 0%

Compound: Cc1ncc2cc(-c3c(Cl)cccc3Cl)c(NC(=O)C(F)(F)F)nc2n1
Activity rating [20]: 20%
Decrease [8]: 23%
Activity rating [27]: 20%
Activity rating [19]: 20%

pKa [3]: 2.5
T1/2 [28]: Stable
half-life [4]: 3.4 h
half-life [5]: 8.8 h
Compound: CC(=O)/N=c1/c(-c2c(Cl)cccc2Cl)cc2cnc(C)nc2n1C
Activity rating [17]: 10%
Activity rating [29]: 10%
Decrease [8]: 17%
Activity rating [32]: 0%

Compound: CCO/C(=N\C)Nc1nc2nc(C)ncc2cc1-c1c(Cl)cccc1Cl
Activity rating [38]: 0%
Decrease [8]: 10%
Activity rating [32]: 0%
Activity rating [30]: 0%

Compound: CC(=O)Nc1nc2ncncc2cc1-c1ccccc1Br
Activity rating [17]: 10%
Activity rating [39]: 0%
Decrease [8]: 19%
Activity rating [18]: 10%

Compound: Cc1ncc2cc(-c3c(Cl)cccc3Cl)c(NC(=O)c3ccoc3)nc2n1
Activity rating [21]: 10%
Decrease [8]: 28%
Activity rating [9]: 20%
Activity rating [12]: 20%

Compound: Cc1ncc2cc(-c3c(Cl)cccc3Cl)c(NC(=O)CCl)nc2n1
Activity rating [40]: 0%
Decrease [8]: 24%
Activity rating [9]: 20%
Activity rating [23]: 10%
